pEC50, pIC50: −log10 of the molar value. In brackets after ≈: the same amount, converted by molar mass.
Key:
[1] = molecular target: T1, Glycogen synthase kinase-3 beta (Homo sapiens, UniProt P49841); test: Inhibition of GSK3-beta in human HepG2 cells assessed as incorporation of [3H]glucose into glycogen at 30 uM after 3 hrs by liquid scintillation counting relative to CHIR99021; assay type: cell-based
How it was run: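 Hep G2 cells seeded at 1 × 10^5 per well and cultured 3 days, then serum-starved 3 h in low-glucose DMEM. Compound added at varying concentrations with […] D-[2-3H]glucose (0.3% DMSO final) for 3 h at 37 °C. Cells lysed in KOH, glycogen ethanol-precipitated, and [3H] incorporation counted by scintillation. Efficacy is % of reference at 30 µM; n = 3.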
Target sequence in this assay (P49841 whole entry, looked up): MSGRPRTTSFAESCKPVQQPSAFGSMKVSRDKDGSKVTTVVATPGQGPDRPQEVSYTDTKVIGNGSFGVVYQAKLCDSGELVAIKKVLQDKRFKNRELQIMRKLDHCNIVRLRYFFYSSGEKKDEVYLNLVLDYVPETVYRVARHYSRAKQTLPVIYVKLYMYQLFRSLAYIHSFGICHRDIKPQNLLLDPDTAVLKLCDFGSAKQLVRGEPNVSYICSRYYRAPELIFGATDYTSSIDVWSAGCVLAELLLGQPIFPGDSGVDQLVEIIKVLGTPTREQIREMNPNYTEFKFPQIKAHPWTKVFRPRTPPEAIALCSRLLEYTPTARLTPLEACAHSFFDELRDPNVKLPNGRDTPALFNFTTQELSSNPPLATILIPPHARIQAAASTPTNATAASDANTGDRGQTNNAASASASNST

Mus musculus [2] = test: Antidiabetic activity in fasted ICR mouse assessed as inhibition of plasma glucose concentration at 300 mg/kg, po administered 30 mins prior to glucose-challenge by oral glucose tolerance test; assay type: functional
How it was run: (§1)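 7-week-old ICR mice fasted 15–17 h, dosed orally with compound suspended in 0.3% CMC-Na or with vehicle. Glucose 5 g/kg given orally 30 min later. Tail-vein blood sampled before dosing and at 0, 0.5, 1 and 2 h after the glucose load; plasma glucose measured by glucose C II-test. The summed 0.5 + 1 h glucose values are expressed as % decrease versus vehicle.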

[3] = molecular target: T1, Glycogen synthase kinase-3 beta; test: Inhibition of GSK3-beta in human HepG2 cells assessed as incorporation of [3H]glucose into glycogen after 3 hrs by liquid scintillation counting; assay type: cell-based
Target sequence in this assay (P49841 whole entry): as the sequence (P49841 whole entry, looked up) above

[4] = molecular target: T1, Glycogen synthase kinase-3 beta; test: Inhibition of human recombinant GSK3-beta after 1 hr by KinaseGlo luciferase assay
Target sequence in this assay (P49841 whole entry): as the sequence (P49841 whole entry, looked up) above

Staphylococcus aureus = test: Antibacterial activity against Staphylococcus aureus after 18 hrs by microdilution method; assay type: organism-based; conditions: in vitro
Escherichia coli = test: Antibacterial activity against Escherichia coli after 18 hrs by microdilution method; assay type: organism-based
[5] = AUC in ICR mouse liver at 300 mg/kg, po; assay type: ADME, organism-based; parameters: dose 300 mg/kg, route oral
How it was run: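 ICR mice dosed orally at 300 mg/kg. Liver AUC was calculated from the plasma AUC and the liver-to-plasma concentration ratio at 4 h post-dose. Means, n = 5–6.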

[6] = Ratio of drug uptake in ICR mouse liver to ICR mouse plasma at 300 mg/kg, po at 4 hrs; assay type: ADME, organism-based; parameters: dose 300 mg/kg, route oral
How it was run: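 Liver and plasma concentrations measured 4 h after an oral 300 mg/kg dose in ICR mice; ratio given as liver/plasma; means, n = 5–6.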

[7] = AUC (0 to 25 hrs) in ICR mouse plasma at 300 mg/kg, po; assay type: ADME, organism-based; parameters: time < 25 hr, dose 300 mg/kg, route oral
Mus musculus [8] = test: Antidiabetic activity in fasted ICR mouse assessed as inhibition of plasma glucose concentration at 100 mg/kg, po administered 30 mins prior to glucose-challenge by oral glucose tolerance test; assay type: functional; how it was run: as §1
Mus musculus [9] = test: Antidiabetic activity in fasted ICR mouse assessed as inhibition of plasma glucose concentration at 150 mg/kg, po administered 30 mins prior to glucose-challenge by oral glucose tolerance test; assay type: functional; how it was run: as §1
Mus musculus [10] = test: Antidiabetic activity in po dosed fasted ICR mouse assessed as inhibition of plasma glucose concentration administered 30 mins prior to glucose-challenge by oral glucose tolerance test; assay type: functional, organism-based; how it was run: as §1
Mus musculus [11] = test: Antidiabetic activity in fasted ICR mouse assessed as inhibition of plasma glucose concentration at 50 mg/kg, po administered 30 mins prior to glucose-challenge by oral glucose tolerance test; assay type: functional; how it was run: as §1
Mus musculus [12] = test: Ratio of AUC (0 to 25 hrs) in ICR mouse plasma to AUC in ICR mouse liver at 300 mg/kg, po; assay type: ADME, organism-based; parameters: dose 300 mg/kg, route oral; conditions: in vivo

Row | Efficacy [1] [%] | pEC50 [3] | pIC50 [4] | MIC (Staphylococcus aureus) [µM] | MIC (Escherichia coli) [µM] | AUC [5] [µM·h] | Kp at 4 h [6] | AUC(0-t) at 25 h [7] [µM·h] | Ratio AUC (Mus musculus [12]) | Compound | inhibition in vivo at 300 mg/kg (Mus musculus [2]) [%] | inhibition in vivo at 100 mg/kg (Mus musculus [8]) [%] | inhibition in vivo at 150 mg/kg (Mus musculus [9]) [%] | inhibition (Mus musculus [10]) | inhibition in vivo at 50 mg/kg (Mus musculus [11]) [%]
1 | 85 | 4.89 | 6.60 | > 34 | > 34 |  |  |  |  | Nc1c(F)c(NCCNc2ccccn2)c2c3c1c(=O)c(C(=O)O)cn3C1(CCCC1)CCO2 |  |  |  |  | 
2 | 42 |  | 7.43 | 5 (≈ 2.2 µg/mL) | 9 (≈ 3.96 µg/mL) |  |  |  |  | Nc1c(F)c(NCCNc2ccccn2)c2c3c1c(=O)c(C(=O)O)cn3C1(CCO2)CC1 |  |  |  |  | 
3 | 65 | 5.49 | 7.44 | 18 (≈ 8.16 µg/mL) | > 34 | 760 | 32 | 24 | 32 | Nc1c(F)c(NCCNc2ccccn2)c2c3c1c(=O)c(C(=O)O)cn3C1(CCC1)CCO2 | 31 | 32 | 39 | Dose-dependent effect | 20
4 |  | 4.70 |  |  |  |  |  |  |  | Nc1c(F)c(NCCNc2ccccn2)c2c3c1c(=O)c(C(=O)O)cn3C1(CCCC1)CO2 |  |  |  |  | 

More lines, now with the values behind:

Row | Compound | Efficacy [1] [%] | pEC50 [3] | pIC50 [4] | MIC (Staphylococcus aureus) [µM] | MIC (Escherichia coli) [µM] | AUC [5] [µM·h] | Kp at 4 h [6] | AUC(0-t) at 25 h [7] [µM·h] | Ratio AUC (Mus musculus [12]) | inhibition in vivo at 300 mg/kg (Mus musculus [2]) [%] | inhibition in vivo at 100 mg/kg (Mus musculus [8]) [%] | inhibition in vivo at 150 mg/kg (Mus musculus [9]) [%] | inhibition (Mus musculus [10]) | inhibition in vivo at 50 mg/kg (Mus musculus [11]) [%]
5 | Cc1cnc(-c2cnc(NCCNc3ccc(C#N)cn3)nc2-c2ccc(Cl)cc2Cl)[nH]1 [LADUVIGLUSIB] | 100 |  |  |  |  |  |  |  |  | 38 |  |  |  | 
6 | CC1CC2(CCC2)n2cc(C(=O)O)c(=O)c3c(N)c(F)c(NCCNc4ccccn4)c(c32)O1 (configuration not stated) | 94 | 5.68 | 6.60 | > 34 | > 34 |  |  |  |  |  |  |  |  | 
7 | CC1COc2c(NCCNc3ccccn3)c(F)c(N)c3c(=O)c(C(=O)O)cn(c23)C12CCC2 (configuration not stated) | 48 | 5.85 | 8.00 | > 34 | > 34 | 217 | 32 | 6.8 |  | 13 |  |  |  | 
8 | Cc1c[nH]c(-c2cnc(NCCNc3ccc(C#N)cn3)nc2-c2ccc(Cl)cc2Cl)n1 [LADUVIGLUSIB] |  |  |  |  |  | 820 | 3.8 | 210 |  |  |  |  |  | 
9 | Nc1c(F)c(NCCNc2ccccn2)c2c3c1c(=O)c(C(=O)O)cn3C1(CCC1)CCN2 | 12 |  | 6.26 | > 140 | > 140 |  |  |  |  |  |  |  |  | 

Source: ChEMBL document CHEMBL1938336, “Quinolone derivatives containing strained spirocycle as orally active glycogen synthase kinase 3β (GSK-3β) inhibitors for type 2 diabetics” (Bioorg Med Chem, 2012)
